Measurements published in article PMC7471432 (Acta Pharmacologica Sinica, 2020).
Read-outs that look alike come from different tables or passages of the source.

How the values were obtained:
[1] = test system: 6-Hz-induced seizure model mice; assay: 6-Hz corneal kindling epilepsy test; assay type: in vivo, mouse; settings: 100 mg/kg; GM oral 60 min prior to stimulation; 32 mA
AMPA receptors = assay: AMPA-induced currents, rat hippocampal neurons; assay type: cell-based; settings: n = 4
Procedure, shortened: (§1)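 Whole-cell recordings were made at room temperature from rat hippocampal neurons held at −60 mV. Currents were activated by applying the corresponding ligand under continuous bath perfusion. Signals were filtered at 2 kHz and digitized at 10 kHz. Data are means ± SEM, tested by paired two-tailed t test against control.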

LVA calcium currents = assay: Low-voltage-activated; assay type: cell-based, rat; settings: 10 µmol/L GM
Procedure, shortened: (§2)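 Rat hippocampal neurons were recorded in whole-cell voltage-clamp with a CsCl/TEA/5 mM MgATP internal (pH 7.2) and a bath containing 5 mM CaCl2 and 20 mM TEA-Cl (pH 7.4). Currents were evoked by steps from −90 mV to 0 mV at room temperature. Activation and inactivation curves were fitted with Boltzmann equations, and IC50 with a 3-parameter Hill equation.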

HVA calcium currents = assay: High-voltage-activated; assay type: cell-based, rat; settings: 10 µmol/L GM
Procedure, shortened: as §2

[2] = test system: transient outward potassium current (IA); assay: Transient outward potassium current; assay type: cell-based, rat; settings: read-out: IC50 on IA; n = 5
Procedure, shortened: (§3)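 Rat hippocampal neurons were recorded in whole-cell voltage-clamp with a KCl/EGTA internal and a NaCl/KCl bath. Cells were held at −50 mV, prepulsed to −110 mV for 500 ms, then stepped from −110 to 40 mV. For IK, a 50 ms step to −50 mV removed IA, and amplitude was read at 300 ms. IA was read as peak. IC50 came from a 3-parameter Hill fit.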

GABA receptors = assay: GABA-induced currents, rat hippocampal neurons; assay type: cell-based; settings: n = 4
Procedure, shortened: as §1

CaV currents = assay: Total CaV currents, whole-cell voltage-clamp, rat hippocampal neurons; assay type: cell-based; settings: read-out: IC50 on total CaV currents; holding −90 mV, test pulse 0 mV, n = 6
Procedure, shortened: as §2

KA receptors = assay: KA-induced currents, rat hippocampal neurons; assay type: cell-based; settings: n = 4
Procedure, shortened: as §1

human Kir2.1 channels = target: T1, human Kir2.1 channels (Homo sapiens, UniProt P63252); assay: Kir2.1 currents in HEK-293 cells stably expressing hKir2.1; assay type: cell-based
T1 sequence (P63252 1-427): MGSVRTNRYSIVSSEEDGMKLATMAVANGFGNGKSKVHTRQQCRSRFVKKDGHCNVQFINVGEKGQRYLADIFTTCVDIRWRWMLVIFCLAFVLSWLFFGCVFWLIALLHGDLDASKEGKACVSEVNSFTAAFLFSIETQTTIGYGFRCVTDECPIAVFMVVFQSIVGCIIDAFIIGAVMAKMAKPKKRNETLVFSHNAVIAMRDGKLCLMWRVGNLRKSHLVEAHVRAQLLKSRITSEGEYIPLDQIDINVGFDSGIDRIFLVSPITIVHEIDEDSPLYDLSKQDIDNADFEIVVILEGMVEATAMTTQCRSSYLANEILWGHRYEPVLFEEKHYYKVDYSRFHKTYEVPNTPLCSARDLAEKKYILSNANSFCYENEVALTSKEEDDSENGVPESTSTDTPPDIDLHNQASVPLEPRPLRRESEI
Procedure, shortened: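 HEK-293 cells stably expressing human Kir2.1 were held at −70 mV and given a 500 ms test pulse to −140 mV. The internal was 140 mM KCl with EGTA (pH 7.2) and the bath was NaCl/KCl (pH 7.4), at room temperature. Inhibition ratios are means ± SEM, compared with paired t test against control.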

[3] = test system: isolated rat aorta strips; settings: 10 µmol/L GM; cited from earlier work
[4] = test system: cultured mouse hippocampal neurons; assay type: cell-based
Procedure, shortened: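 Hippocampi from E18 C57BL/6 mouse embryos were digested with 3 mg/mL proteinase for 8 min at 32 °C, triturated, and plated on poly-D-lysine coverslips. Cells were switched to serum-free Neurobasal-A/B-27 after 6 h and recorded after 12 days. Whole-cell current-clamp used a KCl/EGTA pipette (pH 7.2) and perfused NaCl/HEPES bath (pH 7.4), at room temperature.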

NMDA receptors = assay: NMDA-induced currents, rat hippocampal neurons; assay type: cell-based; settings: n = 4
Procedure, shortened: as §1

[5] = test system: MES-induced seizure model mice; assay: MES-induced seizure assay; assay type: in vivo, mouse; settings: oral
nACh receptors = assay: Acetylcholine-evoked currents, cultured rat hippocampal neurons; assay type: cell-based; settings: 30 μmol/L GM
Procedure, shortened: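 Cultured rat hippocampal neurons were held at −60 mV in whole-cell mode, and acetylcholine-evoked currents were recorded at room temperature with and without test compound. Concentration–response data (IDrug/IControl) were fitted to a 3-parameter Hill equation to obtain IC50. Data are means ± SEM.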

[6] = test system: delayed rectifier potassium current (IK); assay: Delayed rectifier potassium current; assay type: cell-based, rat; settings: read-out: IC50 on IK; n = 5
Procedure, shortened: as §3

NaV currents = assay: NaV currents, whole-cell voltage-clamp, acutely isolated rat hippocampal neurons; assay type: cell-based

CC[C@@H](C(N)=O)N1CCCC1=O [LEV, Levetiracetam, reference compound]
Protection rate (%) [1]: 100%

Geissoschizine methyl ether [GM]
change of AMPA (glutamate) receptor-mediated currents (AMPA receptors; 30 µmol/L GM): No remarkable changes | modulation of AMPA (glutamate) receptor-mediated currents (AMPA receptors; 100 µmol/L GM): very weak | change of activation curve of LVA currents (LVA calcium currents): did not exhibit a remarkable change | reduction of LVA currents (LVA calcium currents; elicited at 0 mV, n = 7): 48.4% ± 6.9% | effect on LVA current inactivation (LVA calcium currents; n = 5): lack of an effect | change of activation curve of HVA currents (HVA calcium currents): did not exhibit a remarkable change | reduction of HVA currents (HVA calcium currents; elicited at 0 mV, n = 7): 28.5% ± 10.9% | shift in inactivation curve of HVA currents (HVA calcium currents; n = 9): No significant shift | IC50 [2]: 50 µM | Protection rate (%) [1]: 70% | change of GABA receptor-mediated currents (GABA receptors; 30 µmol/L GM): No remarkable changes | modulation of GABA receptor-mediated currents (GABA receptors; 100 µmol/L GM): very weak | IC50 (CaV currents): 13.3 µM | change of KA (glutamate) receptor-mediated currents (KA receptors; 30 µmol/L GM): No remarkable changes | modulation of KA (glutamate) receptor-mediated currents (KA receptors; 100 µmol/L GM): very weak | inhibition ratio of Kir2.1 currents (human Kir2.1 channels; 10 µmol/L GM, n = 5): 1.3% ± 2.2% | inhibition ratio of Kir2.1 currents (human Kir2.1 channels; 30 µmol/L GM, n = 7): 3.8% ± 1.5% | inhibition ratio of Kir2.1 currents (human Kir2.1 channels; 100 µmol/L GM, n = 10): 13.9% ± 2.2% | effect on Bay K8644- or Ca2+-induced contractions [3]: able to relax | resting membrane potential after GM perfusion [4]: did not change | inhibition ratio of firing frequency ([4]; 1 μmol/L GM, n = 6): 45.3% ± 3.7% | inhibition ratio of firing frequency ([4]; 3 μmol/L GM, n = 6): 49.6% ± 5.1% | reduction of action potential amplitude ([4]; 3 μmol/L GM, n = 6): 9.5% ± 1.8% | inhibition ratio of firing frequency ([4]; 10 μmol/L GM, n = 6): 82.3% ± 1.1% | reduction of action potential amplitude ([4]; 10 μmol/L GM, n = 6): 20.9% ± 3.2% | half-width of the action potential ([4]; 10 μmol/L GM, control 2.0 ± 0.2 ms, n = 6): 2.7 ± 0.4 ms | inhibition ratio of firing frequency ([4]; 30 μmol/L GM, n = 6): 97.8% ± 0.5% | reduction of action potential amplitude ([4]; 30 μmol/L GM, n = 6): 100.0% | change of NMDA (glutamate) receptor-mediated currents (NMDA receptors; 30 µmol/L GM): No remarkable changes | modulation of NMDA (glutamate) receptor-mediated currents (NMDA receptors; 100 µmol/L GM): very weak | ED50 for protection against MES [5]: 78.9 (60.3–103.3) mg/kg | inhibition of acetylcholine-evoked currents (nACh receptors): completely inhibited | IC50 [6]: 1.6 µM | half-activation voltage of NaV currents (NaV currents; 10 µmol/L GM, control −45.1 ± 1.0 mV): −42.7 ± 0.8 mV | V1/2 of steady-state inactivation of NaV currents (NaV currents; 10 µmol/L GM, control −54.4 ± 0.5 mV): −61.4 ± 0.6 mV | IC50 (NaV currents; read-out: IC50 on NaV currents, holding −90 mV, test pulse −20 mV, n = 7): 10.2 µM
